Experimental data from different studies.
Lines come from different studies, so protocols differ.
Target: Serine/threonine-protein kinase PAK 1 (PAK1, Homo sapiens, UniProt Q13153)

| SMILES | read-out | action | method | tested at | endpoint | value |
| --- | --- | --- | --- | --- | --- | --- |
| Nc1ncc(-c2nc(N3CCOCC3)nc(N3CCOCC3)n2)c(C(F)F)n1 | binding |  | competition with immobilised ligand | 10 µM | remaining binding | 63% |
| O=c1[nH]c2ccccc2n1C1CCN(Cc2ccc(-c3[nH]c4cc5ncnc5cc4nc3-c3ccccc3)cc2)CC1 | cell-free assay |  |  | 0.5 µM | remaining signal | 90.6% |
| COc1ncccc1-c1cnn2ccc(N3CCN(C(=O)OC(C)C)CC3)nc12 | binding |  | competition with immobilised ligand | 1 µM | remaining binding | 100% |
| Cc1nn(C)cc1-c1nc2c(N3CCN(Cc4ccc(Cl)cc4)CC3)c(Cl)cnc2[nH]1 | binding |  | competition with immobilised ligand | 1 µM | remaining binding | 100% |
| COc1cc(Nc2ncc(F)c(Nc3ccc4c(n3)NC(=O)C(C)(C)O4)n2)cc(OC)c1OC | binding |  | competition with immobilised ligand | 10 µM | inhibition | 91% |
| N#CC1(c2ccccn2)CCN(Cc2cc(C(=O)O)c(=O)n3ccccc23)CC1 | cell-free assay |  | competition with immobilised ligand | 1 µM | remaining binding | 86% |
| Cn1cc(-c2cccc(N3CCc4c(sc5c4CC(C)(C)C5)C3=O)c2CO)cc(Nc2ccncn2)c1=O | enzyme activity | inhibitor |  | 1 µM | inhibition | 9% |
| C#Cc1n[nH]c2c(-c3cn(C(C)c4ccccn4)c(=O)[nH]c3=O)cc(F)cc12 (centres unmarked) | enzyme activity | inhibitor |  | 1 µM | inhibition | 3.4% |
| Cn1cncc1[C@@](O)(COc1ccc(C#N)cc1-c1ccc(OC(F)(F)F)cc1)c1ccc(C#N)cc1 | cell-free assay |  | competition with immobilised ligand | 1 µM | remaining binding | 100% |
| C#Cc1n[nH]c2c(-c3cn([C@@H](C)c4ccccc4)c(=O)[nH]c3=O)cc(F)cc12 | enzyme activity | inhibitor |  | 0.1 µM | inhibition | 5.7% |
| Cn1cc(-c2cc(F)cc(N3CCn4c(cc5c4CCCC5)C3=O)c2CO)cc(Nc2ccc(N3CCN(C4COC4)CC3)cn2)c1=O | enzyme activity | inhibitor |  | 0.1 µM | inhibition | 5% |
